# Assay results of several laboratories.
# Lines come from different studies, so protocols differ.
# Target: Ephrin type-A receptor 4 (EPHA4, Homo sapiens, UniProt P54764)
SMILES,assay,conditions,endpoint,value
COc1cc2ncnc(Nc3ccc(Oc4ccccc4)c(C)c3C)c2cc1OC,"enzyme activity, inhibitor",1 µM,inhibition,10%
C[C@@H](c1cccc(C#N)c1)n1cc(Cl)cc(C(N)=O)c1=N,"cell-free assay, competition with immobilised ligand",1 µM,remaining binding,90%
CCCS(=O)(=O)Nc1ccc(F)c(C(=O)c2c[nH]c3ncc(-c4ccc(Cl)cc4)cc23)c1F,"enzyme activity, inhibitor",1 µM,inhibition,< 10%
CCCCN(CCCC)C(=O)CN1C[C@@H](c2cc(OC)c3c(c2)OCO3)[C@H](C(=O)O)[C@H]1CC(C)(C)CCC,"cell-free assay, competition with immobilised ligand",1 µM,remaining binding,95.7%
Cc1sc(C(=O)NC2COC2)cc1-n1cc(NC(=O)Nc2c(F)cccc2Cl)cn1,"enzyme activity, inhibitor",10 µM,remaining activity,116%
COc1cc(Cl)c(C(=O)N[C@@H](CN[C@H]2CC[C@@H](N)CC2)Cc2ccc(C#N)cc2)cc1-c1ccc(CN[C@H](C)c2ccc(C)cc2)o1,"enzyme activity, inhibitor",1 µM,remaining activity,99%
Cc1cnc(NC2CCOCC2)nc1-n1cnc(C(=O)NC(CN)c2cc(F)cc(Cl)c2)c1 (stereo not shown),"enzyme activity, inhibitor, radiometric",1 µM,remaining activity,104%
Nc1ncnc2occ(-c3ccc(NC(=O)Nc4cc(C(F)(F)F)ccc4F)cc3)c12,cell-free assay,20 µM,remaining signal,0%
O=C(NCCCC1CCCCC1)c1ccc(CNC(=O)c2cnn(-c3ccccc3)c2C(F)(F)F)cc1,"cell-free assay, competition with immobilised ligand",0.1 µM,remaining binding,70%
Cc1cc(NC(=O)c2cccc3cc(-c4cccc5[nH]nc(N)c45)ccc23)ccc1F,"enzyme activity, inhibitor",0.1 µM,activity vs control,73%
Cn1nc(C(F)(F)F)cc1-c1cnc(N2CCc3cc(S(=O)(=O)Nc4c(F)cc(Cl)cc4F)cc(N4CCCC4=O)c32)nc1,"cell-free assay, competition with immobilised ligand",1 µM,remaining binding,97%
O=C1NC(=O)c2cc(Nc3ccc(F)cc3)c(Nc3ccc(F)cc3)cc21,cell-free assay,0.5 µM,remaining signal,94%
COc1cc(Nc2cnc(C#N)c(O[C@H](C)CN(C)C)n2)ncc1-c1cnn(C)c1,"enzyme activity, inhibitor, radiometric",10 µM,remaining activity,41%
CCC(=O)N[C@@H]1CC[C@H](C(=O)N(C)c2ccc(-c3nc4ccccc4o3)cc2)C1,"cell-free assay, competition with immobilised ligand",1 µM,remaining binding,100%
Cn1c(=O)n(-c2ccc(C(C)(C)C#N)cc2)c2c3cc(-c4cnc5ccccc5c4)ccc3ncc21,"enzyme activity, inhibitor",10 µM,remaining activity,105%
Cc1c(NC(=O)c2cc(C(N)=O)nc3cc(F)ccc23)c(C(F)(F)F)nn1Cc1ccc(C#N)cc1,"cell-free assay, competition with immobilised ligand",1 µM,remaining binding,99%
N#CCCc1ccc2c(c1)-c1[nH]c3ccc([N+](=O)[O-])cc3c1CC(=O)N2,cell-free assay,0.5 µM,remaining signal,85.2%
Cc1ccc(C(=O)Nc2ccc(CN3CCN(C)CC3)c(C(F)(F)F)c2)cc1C#Cc1cnc2cccnn12,cell-free assay,23.5 nM,remaining signal,22%
CCN(CC)CCNC(=O)c1c(C)[nH]c(/C=C2\C(=O)Nc3ccc(F)cc32)c1C,"enzyme activity, inhibitor",0.3 µM,inhibition,1%
CC(C)(C)c1nc(-c2cccc(NS(=O)(=O)c3c(F)cccc3F)c2F)c(-c2ccnc(N)n2)s1,"enzyme activity, inhibitor, radiometric",1 µM,remaining activity,97%
CNC(=O)c1cc2c(Oc3ccc(NC(=O)C4(C(=O)Nc5ccc(F)cc5)CC4)cc3)ccnc2cc1OC,"enzyme activity, inhibitor, radiometric",1 µM,inhibition,83%
CCS(=O)(=O)c1cc2cc(C[C@](O)(CC(C)(C)c3ccc(F)cc3C(N)=O)C(F)(F)F)[nH]c2cn1,"cell-free assay, competition with immobilised ligand",1 µM,remaining binding,100%
Cc1ccc(Nc2nccc(N(C)c3ccc4c(C)n(C)nc4c3)n2)cc1S(N)(=O)=O,"enzyme activity, inhibitor",0.3 µM,inhibition,3%
COc1ccc2cc(OCC3(C(=O)O)CN(C(=O)c4ccc(F)cc4)C3)ccc2c1,"cell-free assay, competition with immobilised ligand",1 µM,remaining binding,100%
CNC(=O)c1cc(Oc2ccc(NC(=O)Nc3ccc(Cl)c(C(F)(F)F)c3)cc2)ccn1,"enzyme activity, inhibitor",0.3 µM,inhibition,7%
